{"source": "ChEMBL document CHEMBL3872205", "about": "“Design, synthesis and evaluation of novel potent angiotensin II receptor 1 antagonists” (Eur J Med Chem, 2016)", "key": {"[1]": {"assay": "Cmax in Wistar rat heart at 30 mg/kg, po by HPLC analysis", "type": "ADME, organism-based", "design": "dose 30 mg/kg, route oral", "method_in_brief": "(§1)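 Tissue distribution in male Wistar rats given oral 10, 15 or 30 mg/kg; heart, liver, spleen, lung, kidney and brain collected predose and 0.5–72 h post-dose (n = 6 per time). Tissue rinsed in saline, homogenised 0.25 g/1 mL saline, methanol extraction, dried under nitrogen, reconstituted in methanol. Analysis by reverse-phase C18 HPLC, acetonitrile/water 60:40, 1.0 mL/min, ambient temperature.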"}, "[2]": {"assay": "Displacement of 125I-Ang2 from AT1 receptor in SPF Sprague-Dawley rat vascular smooth muscle cell membranes after 150 mins by gamma counting method", "method_in_brief": "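Primary aortic VSMCs from SPF Sprague-Dawley rats, obtained by explant culture in DMEM/10% FBS and identified by SM α-actin staining; passages 3–6. Whole cells (10^6/well) incubated with 125I-Ang II (diluted to 0.2 nM) and compound at final 10^-12–10^-6 M, 4 °C for 150 min. Washed, lysed in 0.1 M NaOH, γ-counted. IC50 from nonlinear fit of competition curves.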"}, "[3]": {"assay": "AUC (0 to 72 hrs) in Wistar rat kidney at 30 mg/kg, po by HPLC analysis", "type": "ADME, organism-based", "design": "time < 72 hr, dose 30 mg/kg, route oral", "method_in_brief": "(§2)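 Wistar rats (180 ± 20 g) were dosed orally at 10, 15 or 30 mg/kg. Heart, liver, spleen, lung, kidney and brain were collected at 0–72 h (n = 6 per point). Tissue was rinsed, blotted and homogenized in saline (0.25 g/1 mL), then spun at 10,000 × g. Supernatant was methanol-extracted, dried under nitrogen at 50 °C, reconstituted in methanol and run on C18 HPLC (acetonitrile 60%/water 40%, 1.0 mL/min).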"}, "[4]": {"assay": "Tmax in Wistar rat plasma at 10 mg/kg, po by HPLC analysis", "type": "ADME, organism-based", "method_in_brief": "(§3)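 Male Wistar rats (180 ± 20 g), 6 per dose group, each given a single oral dose. Blood was drawn by retro-orbital puncture into heparin at predose and at 0.5, 1, 2, 4, 6, 8, 12, 24, 48 and 72 h, then spun at 4000 × g and 4 °C. Plasma with internal standard was acetonitrile-precipitated, filtered and run on reverse-phase C18 HPLC (0.02 mol/L KH2PO4 55% / acetonitrile 45%, 1.0 mL/min). Calibration standards were 0.1–10 µg/mL, fitted by peak-height ratio with 1/conc² weighting.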"}, "[5]": {"assay": "Tmax in Wistar rat Heart at 30 mg/kg, po by HPLC analysis", "type": "ADME, organism-based", "method_in_brief": "(§4)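 Male Wistar rats (180 ± 20 g) received a single oral dose of 10, 15 or 30 mg/kg. Tissues were collected at 0, 0.5, 1, 2, 4, 6, 8, 12, 24, 48 and 72 h (n = 6 per point). Samples of 0.25 g were rinsed, then homogenized in saline (0.25 g/1 mL) and centrifuged at 10,000 × g. Supernatant was methanol-extracted, dried under nitrogen at 50 °C and reconstituted in methanol. Analysis was by C18 HPLC (acetonitrile 60% / water 40%, 1.0 mL/min).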"}, "[6]": {"assay": "AUC (0 to infinity) in Wistar rat lung at 10 mg/kg, po by HPLC analysis", "type": "ADME, organism-based", "design": "dose 10 mg/kg, time infinity, route oral", "method_in_brief": "as §2"}, "[7]": {"assay": "AUC (0 to 72 hrs) in Wistar rat plasma at 30 mg/kg, po by HPLC analysis", "type": "ADME, organism-based", "design": "time < 72 hr, dose 30 mg/kg, route oral", "method_in_brief": "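Male Wistar rats (180 ± 20 g, n = 6 per group) got one oral dose. Heparinized blood was taken by retro-orbital puncture before dosing and at 0.5–72 h. Plasma was spun at 4000 × g, 4 °C, 10 min, spiked with internal standard and protein-precipitated with acetonitrile. Analysis was reverse-phase C18 HPLC (0.02 mol/L KH2PO4 55%/acetonitrile 45%, 1.0 mL/min). Calibration used 0.1–10 µg/mL, peak-height ratio, weighting concentration^-2.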"}, "[8]": {"assay": "MRT (0 to infinity) in Wistar rat kidney at 15 mg/kg, po by HPLC analysis", "type": "ADME, organism-based", "method_in_brief": "as §4"}, "[9]": {"assay": "MRT (0 to 72 hrs) in Wistar rat liver at 30 mg/kg, po by HPLC analysis", "type": "ADME, organism-based", "method_in_brief": "as §4"}, "[10]": {"assay": "Tmax in Wistar rat brain at 15 mg/kg, po by HPLC analysis", "type": "ADME, organism-based", "method_in_brief": "as §4"}, "[11]": {"assay": "AUC (0 to 72 hrs) in Wistar rat kidney at 10 mg/kg, po by HPLC analysis", "type": "ADME, organism-based", "design": "dose 10 mg/kg, time < 72 hr, route oral", "method_in_brief": "as §2"}, "[12]": {"assay": "Tmax in Wistar rat kidney at 30 mg/kg, po by HPLC analysis", "type": "ADME, organism-based", "method_in_brief": "as §4"}, "[13]": {"assay": "Toxicity in ICR mouse assessed as mortality at 1200 mg/kg, ig after 2 weeks", "type": "organism-based", "details": "in vivo, po"}, "[14]": {"assay": "AUC (0 to infinity) in Wistar rat spleen at 15 mg/kg, po by HPLC analysis", "type": "ADME, organism-based", "design": "dose 15 mg/kg, route oral, time infinity", "method_in_brief": "as §2"}, "[15]": {"assay": "MRT (0 to infinity) in Wistar rat plasma at 15 mg/kg, po by HPLC analysis", "type": "ADME, organism-based", "method_in_brief": "as §3"}, "[16]": {"assay": "MRT (0 to infinity) in Wistar rat spleen at 10 mg/kg, po by HPLC analysis", "type": "ADME, organism-based", "method_in_brief": "as §4"}, "[17]": {"assay": "MRT (0 to infinity) in Wistar rat kidney at 30 mg/kg, po by HPLC analysis", "type": "ADME, organism-based", "method_in_brief": "as §4"}, "[18]": {"assay": "AUC (0 to 72 hrs) in Wistar rat lung at 30 mg/kg, po by HPLC analysis", "type": "ADME, organism-based", "design": "time < 72 hr, dose 30 mg/kg, route oral", "method_in_brief": "as §2"}, "[19]": {"assay": "MRT (0 to 72 hrs) in Wistar rat liver at 10 mg/kg, po by HPLC analysis", "type": "ADME, organism-based", "method_in_brief": "as §1"}, "[20]": {"assay": "AUC (0 to infinity) in Wistar rat liver at 10 mg/kg, po by HPLC analysis", "type": "ADME, organism-based", "design": "dose 10 mg/kg, route oral, time infinity", "method_in_brief": "as §2"}, "[21]": {"assay": "Half life in Wistar rat spleen at 30 mg/kg, po by HPLC analysis", "type": "ADME, organism-based", "method_in_brief": "as §1"}, "[22]": {"assay": "Tmax in Wistar rat spleen at 30 mg/kg, po by HPLC analysis", "type": "ADME, organism-based"}, "[23]": {"assay": "AUC (0 to 72 hrs) in Wistar rat liver at 15 mg/kg, po by HPLC analysis", "type": "ADME, organism-based", "design": "dose 15 mg/kg, time < 72 hr, route oral", "method_in_brief": "as §2"}, "[24]": {"assay": "MRT (0 to infinity) in Wistar rat Heart at 10 mg/kg, po by HPLC analysis", "type": "ADME, organism-based", "method_in_brief": "as §4"}, "[25]": {"assay": "AUC (0 to 72 hrs) in Wistar rat brain at 10 mg/kg, po by HPLC analysis", "type": "ADME, organism-based", "design": "time < 72 hr, dose 10 mg/kg, route oral", "method_in_brief": "as §2"}, "[26]": {"assay": "Half life in Wistar rat lung at 30 mg/kg, po by HPLC analysis", "type": "ADME, organism-based", "method_in_brief": "as §1"}, "[27]": {"assay": "Cmax in Wistar rat brain at 15 mg/kg, po by HPLC analysis", "type": "ADME, organism-based", "design": "dose 15 mg/kg, route oral", "method_in_brief": "as §2"}, "[28]": {"assay": "Cmax in Wistar rat kidney at 15 mg/kg, po by HPLC analysis", "type": "ADME, organism-based", "design": "dose 15 mg/kg, route oral", "method_in_brief": "as §1"}, "[29]": {"assay": "AUC (0 to 72 hrs) in Wistar rat spleen at 10 mg/kg, po by HPLC analysis", "type": "ADME, organism-based", "design": "dose 10 mg/kg, time < 72 hr, route oral", "method_in_brief": "as §2"}, "[30]": {"assay": "Cmax in Wistar rat brain at 10 mg/kg, po by HPLC analysis", "type": "ADME, organism-based", "design": "dose 10 mg/kg, route oral", "method_in_brief": "as §2"}, "[31]": {"assay": "AUC (0 to infinity) in Wistar rat spleen at 10 mg/kg, po by HPLC analysis", "type": "ADME, organism-based", "design": "dose 10 mg/kg, time infinity, route oral", "method_in_brief": "as §2"}, "[32]": {"assay": "MRT (0 to 72 hrs) in Wistar rat plasma at 10 mg/kg, po by HPLC analysis", "type": "ADME, organism-based", "method_in_brief": "as §3"}, "[33]": {"assay": "AUC (0 to infinity) in Wistar rat Heart at 15 mg/kg, po by HPLC analysis", "type": "ADME, organism-based", "design": "dose 15 mg/kg, time infinity, route oral", "method_in_brief": "as §2"}}}
{"molecule": "CCCCC1=NC2(CCCC2)C(=O)N1Cc1ccc2c(ccn2-c2ccccc2-c2nnn[nH]2)c1", "values": [{"measurement": "Cmax", "setting": "[1]", "value": 401, "unit": "ng/mL"}, {"measurement": "IC50", "setting": "[2]", "value": 1.26, "unit": "nM"}, {"measurement": "Ki", "setting": "[2]", "value": 0.91, "unit": "nM"}, {"measurement": "AUC(0-t) at 72 h", "setting": "[3]", "value": 22400, "unit": "ng·h/mL"}, {"measurement": "Tmax", "setting": "[4]", "value": 5.67, "unit": "h"}, {"measurement": "Tmax", "setting": "[5]", "value": 4.8, "unit": "h"}, {"measurement": "AUC(0-inf)", "setting": "[6]", "value": 745, "unit": "ng·h/mL"}, {"measurement": "AUC(0-t) at 72 h", "setting": "[7]", "value": 89500, "unit": "ng·h/mL"}, {"measurement": "MRT inf", "setting": "[8]", "value": 29.4, "unit": "h"}, {"measurement": "MRT last", "setting": "[9]", "value": 6.3, "unit": "h"}, {"measurement": "Tmax", "setting": "[10]", "value": 4.83, "unit": "h"}, {"measurement": "AUC(0-t) at 72 h", "setting": "[11]", "value": 4340, "unit": "ng·h/mL"}, {"measurement": "Tmax", "setting": "[12]", "value": 2, "unit": "h"}, {"measurement": "mortality at 336 h", "setting": "[13]", "value": 0, "unit": "%"}, {"measurement": "AUC(0-inf)", "setting": "[14]", "value": 12000, "unit": "ng·h/mL"}, {"measurement": "MRT inf", "setting": "[15]", "value": 13.7, "unit": "h"}, {"measurement": "MRT inf", "setting": "[16]", "value": 30.4, "unit": "h"}, {"measurement": "MRT inf", "setting": "[17]", "value": 24.1, "unit": "h"}, {"measurement": "AUC(0-t) at 72 h", "setting": "[18]", "value": 2360, "unit": "ng·h/mL"}, {"measurement": "MRT last", "setting": "[19]", "value": 4.93, "unit": "h"}, {"measurement": "AUC(0-inf)", "setting": "[20]", "value": 3320, "unit": "ng·h/mL"}, {"measurement": "half-life", "setting": "[21]", "value": 13.4, "unit": "h"}, {"measurement": "Tmax", "setting": "[22]", "value": 2, "unit": "h"}, {"measurement": "AUC(0-t) at 72 h", "setting": "[23]", "value": 4890, "unit": "ng·h/mL"}, {"measurement": "MRT inf", "setting": "[24]", "value": 12, "unit": "h"}, {"measurement": "AUC(0-t) at 72 h", "setting": "[25]", "value": 346, "unit": "ng·h/mL"}, {"measurement": "half-life", "setting": "[26]", "value": 2.35, "unit": "h"}, {"measurement": "Cmax", "setting": "[27]", "value": 93.3, "unit": "ng/mL"}, {"measurement": "Cmax", "setting": "[28]", "value": 210, "unit": "ng/mL"}, {"measurement": "AUC(0-t) at 72 h", "setting": "[29]", "value": 9470, "unit": "ng·h/mL"}, {"measurement": "Cmax", "setting": "[30]", "value": 37.2, "unit": "ng/mL"}, {"measurement": "AUC(0-inf)", "setting": "[31]", "value": 11700, "unit": "ng·h/mL"}, {"measurement": "MRT last", "setting": "[32]", "value": 7.87, "unit": "h"}, {"measurement": "AUC(0-inf)", "setting": "[33]", "value": 6700, "unit": "ng·h/mL"}]}
